Assay results published in ChEMBL document CHEMBL1154830, “A beta-carboline alkaloid from the Papua New Guinea marine sponge hyrtios reticulatus” (J Nat Prod, 2010).
≈ marks a conversion by molar mass, not a printed value. Calls of active or inactive are those of the source. No cut-off for these calls is given here.

Assays:
BT-549 = experiment: Cytotoxic activity against human BT549 cells after 96 hrs by luminescent cell viability assay; assay type: functional, cell-based; settings: BT-549, 96 h
Summary of the method: (§1)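 Cells in 96-well plates grown without compound or with continuous exposure to 1.5–50,000 nM test compound for 96 h. Growth read by CellTiter-Glo luminescence. IC50 is the concentration giving 50% growth inhibition relative to untreated cells. Two separate replicate experiments.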

U-937 = experiment: Cytotoxic activity against human U937 cells after 96 hrs by luminescent cell viability assay; assay type: functional, cell-based; settings: U-937, 96 h
SR = experiment: Cytotoxic activity against human SR cells after 96 hrs by luminescent cell viability assay; assay type: functional, cell-based
MCF7 = experiment: Cytotoxic activity against human MCF7 cells after 96 hrs by luminescent cell viability assay; assay type: functional, cell-based; settings: MCF7, 96 h
HeLa [1] = experiment: Cytotoxicity against human HeLa cells assessed as disruption of cytoskeleton at 230 uM after 24 hrs by rhodamine-phalloidin staining method; assay type: functional, cell-based
Summary of the method: (§2)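 HeLa cells plated at 1500 cells/well and held overnight at 37 °C, 5% CO2, then compound pinned in. After 24 h, fixed in 4% formaldehyde for 20 min, permeabilized with 0.5% Triton X-100 in PBS for 10 min and blocked. Actin stained with rhodamine-phalloidin for 20 min and DNA with Hoechst 33342.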

HeLa [2] = experiment: Cytotoxicity against human HeLa cells at 230 uM after 24 hrs; assay type: functional; summary of the method: as §2
UACC-257 = experiment: Cytotoxic activity against human UACC257 cells after 96 hrs by luminescent cell viability assay; assay type: functional, cell-based; settings: UACC-257, 96 h
NCI-H460 = experiment: Cytotoxic activity against human H460 cells after 96 hrs by luminescent cell viability assay; assay type: functional, cell-based; settings: NCI-H460, 96 h; summary of the method: as §1
DU-145 = experiment: Cytotoxic activity against human DU145 cells after 96 hrs by luminescent cell viability assay; assay type: functional, cell-based; settings: DU-145, 96 h; summary of the method: as §1
HeLa [3] = experiment: Cytotoxicity against human HeLa cells assessed as nuclear blebbing at 230 uM after 24 hrs by hoechst 33342 staining method; assay type: functional, cell-based; summary of the method: as §2
[4] = Cytotoxic activity against human H522-T1 cells after 96 hrs by luminescent cell viability assay; assay type: functional, cell-based; settings: H522-T1, 96 h
SF-539 = experiment: Cytotoxic activity against human SF539 cells after 96 hrs by luminescent cell viability assay; assay type: functional, cell-based; settings: SF-539, 96 h
MDA-MB-435 = experiment: Cytotoxic activity against human MDA-MB-435 cells after 96 hrs by luminescent cell viability assay; assay type: functional, cell-based; settings: MDA-MB-435, 96 h
HT-29 = experiment: Cytotoxic activity against human HT-29 cells after 96 hrs by luminescent cell viability assay; assay type: functional, cell-based; settings: HT-29, 96 h; summary of the method: as §1
HCC 2998 = experiment: Cytotoxic activity against human HCC2998 cells after 96 hrs by luminescent cell viability assay; assay type: functional, cell-based; settings: HCC 2998, 96 h
OVCAR-5 = experiment: Cytotoxic activity against human OVCAR5 cells after 96 hrs by luminescent cell viability assay; assay type: functional, cell-based; settings: OVCAR-5, 96 h

O=C(O)c1cc2c([nH]c3ccc(O)cc32)c(C(=O)c2c[nH]cn2)n1 [HYRTIOCARBOLIN]
IC50 (BT-549): 45 µg/mL (≈ 140 µM) | IC50 (U-937): 1.5 µg/mL (≈ 4.65 µM) | IC50 (SR): > 50 µg/mL | IC50 (MCF7): > 50 µg/mL | Activity (HeLa [1]): Active | inhibition at 230 µM (HeLa [2]): 57% | IC50 (UACC-257): > 50 µg/mL | IC50 (NCI-H460): 17 µg/mL (≈ 52.7 µM) | IC50 (DU-145): 34 µg/mL (≈ 105 µM) | Activity (HeLa [3]): Active | IC50 [4]: 1.2 µg/mL (≈ 3.72 µM) | IC50 (SF-539): > 50 µg/mL | IC50 (MDA-MB-435): 3 µg/mL (≈ 9.31 µM) | IC50 (HT-29): > 50 µg/mL | IC50 (HCC 2998): > 50 µg/mL | IC50 (OVCAR-5): > 50 µg/mL
